The source made the active and inactive calls. The rule behind the calls is not given here.
What was measured:
[1] = tested on: LNCaP; test: Cell cycle arrest in human LNCAP cells assessed as accumulation at S phase at 40 uM after 24 hrs by propidium iodide staining based flow cytometry (reference value: 37.5%); type: functional
[2] = tested on: LNCaP; test: Cell cycle arrest in human LNCAP cells assessed as accumulation at less G1 phase at 40 uM after 24 hrs by propidium iodide staining based flow cytometry (reference value: 1.5%); type: functional
[3] = tested on: LNCaP; test: Cell cycle arrest in human LNCAP cells assessed as accumulation at G2 phase at 40 uM after 24 hrs by propidium iodide staining based flow cytometry (reference value: 9.83%); type: functional
[4] = tested on: LNCaP; test: Cell cycle arrest in human LNCAP cells assessed as accumulation at greater G2 phase at 40 uM after 24 hrs by propidium iodide staining based flow cytometry (reference value: -0.37%); type: functional
[5] = tested on: LNCaP; test: Cell cycle arrest in human LNCAP cells assessed as accumulation at G1 phase at 40 uM after 24 hrs by propidium iodide staining based flow cytometry (reference value: 52.4%); type: functional
[6] = tested on: LNCaP; test: Antiproliferative activity against human LNCAP cells after 72 hrs by MTS assay; type: functional, cell-based
In short: (§1)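 Seeded at 4,500 cells per well and exposed to compound in triplicate for 72 h. LNCaP were cultured in phenol-red-free RPMI-1640 and DU145 in EMEM, each with 10% FBS and penicillin/streptomycin, at 37 °C under 5% CO2. Viability was read by MTS. IC50 came from dose-response curve fitting. For combination lines, genistein was given together with enzalutamide.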

[7] = tested on: DU-145; test: Antiproliferative activity against human DU145 cells after 72 hrs by MTS assay; type: functional, cell-based; in short: as §1
[8] = tested on: LNCaP; test: Cell cycle arrest in human LNCAP cells assessed as accumulation at G1 phase at 2.5 uM after 24 hrs by propidium iodide staining based flow cytometry (reference value: 52.4%); type: functional
[9] = tested on: LNCaP; test: Cell cycle arrest in human LNCAP cells assessed as accumulation at G2 phase at 2.5 uM after 24 hrs by propidium iodide staining based flow cytometry (reference value: 9.83%); type: functional
[10] = tested on: LNCaP; test: Cell cycle arrest in human LNCAP cells assessed as accumulation at G1 phase at 5 uM after 24 hrs by propidium iodide staining based flow cytometry (reference value: 52.4%); type: functional
[11] = tested on: CWR22R; test: Antiproliferative activity against human 22Rv1 cells harboring truncated AR at 1.25 uM after 72 hrs by MTS assay relative to control; type: functional
In short: (§2)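 PC3, C4-2 and 22Rv1 prostate cancer cells treated in serum-fed medium with a range of doses, up to 50 μM. Growth read at 72 h post-treatment by MTS assay as percent of control. Data are averages of two independent experiments, each done in duplicate.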

[12] = tested on: LNCaP; test: Cell cycle arrest in human LNCAP cells assessed as accumulation at less G1 phase at 5 uM after 24 hrs by propidium iodide staining based flow cytometry (reference value: 1.5%); type: functional
[13] = tested on: LNCaP; test: Cell cycle arrest in human LNCAP cells assessed as accumulation at S phase at 2.5 uM after 24 hrs by propidium iodide staining based flow cytometry (reference value: 37.5%); type: functional
[14] = tested on: LNCaP; test: Cell cycle arrest in human LNCAP cells assessed as accumulation at S phase at 5 uM after 24 hrs by propidium iodide staining based flow cytometry (reference value: 37.5%); type: functional
[15] = tested on: PC-3; test: Antiproliferative activity against human AR negative PC3 cells at 2.5 uM after 72 hrs by MTS assay relative to control; type: functional; in short: as §2
[16] = tested on: LNCaP; test: Cell cycle arrest in human LNCAP cells assessed as accumulation at greater G2 phase at 5 uM after 24 hrs by propidium iodide staining based flow cytometry (reference value: -0.37%); type: functional
[17] = tested on: DU-145; test: Antiproliferative activity against human DU145 cells assessed as cell survival up to 100 uM after 72 hrs by MTS assay relative to control; type: functional
In short: (§3)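 LNCaP (phenol-red free RPMI-1640) or DU145 (EMEM), each with 10% FBS and penicillin/streptomycin, at 37 °C in 5% CO2. Cells seeded at 4,500 per well and exposed to compound in triplicate for 72 h. Viability read by MTS. Curves are the average of triplicate experiments, with IC50 taken from curve fitting.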

[18] = tested on: LNCaP; test: Cell cycle arrest in human LNCAP cells assessed as accumulation at less G1 phase at 2.5 uM after 24 hrs by propidium iodide staining based flow cytometry (reference value: 1.5%); type: functional
[19] = tested on: LNCaP; test: Cell cycle arrest in human LNCAP cells assessed as accumulation at G2 phase at 5 uM after 24 hrs by propidium iodide staining based flow cytometry (reference value: 9.83%); type: functional
[20] = tested on: LNCaP; test: Cell cycle arrest in human LNCAP cells assessed as accumulation at greater G2 phase at 2.5 uM after 24 hrs by propidium iodide staining based flow cytometry (reference value: -0.37%); type: functional
[21] = tested on: LNCaP; test: Downregulation of AR protein level in human LNCAP cells after 24 hrs by Western blot method; type: functional, cell-based
In short: (§4)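 LNCaP seeded at 10^6 cells/dish 24 h before a 24 h compound treatment, with DMSO as control. Lysates were made in CelLyticM with protease inhibitors and quantified by Bradford. Equal protein was run on SDS-PAGE at 100 V for 2 h, transferred to nitrocellulose, and probed for AR, with actin as loading control.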

[22] = tested on: LNCaP; test: Downregulation of AR protein level in human LNCAP cells at 1.25 to 2.5 uM after 24 hrs in presence of proteasome inhibitor bortezomib by Western blot method; type: functional, cell-based
In short: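 LNCaP seeded at 10^6 cells/dish and pretreated with bortezomib at 20 nM or 40 nM for 2 h. Cells were then exposed to compound for 24 h. AR protein was assessed by immunoblot after Bradford-normalized SDS-PAGE (100 V, 2 h) and nitrocellulose transfer, with actin as loading control.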

[23] = tested on: LNCaP C4-2; test: Antiproliferative activity against human AR positive C4-2 cells at 1.25 uM after 72 hrs by MTS assay relative to control; type: functional; in short: as §2
[24] = tested on: LNCaP; test: Antiproliferative activity against human LNCAP cells assessed as cell survival up to 100 uM after 72 hrs by MTS assay relative to control; type: functional; in short: as §3
[25] = tested on: LNCaP; test: Cell cycle arrest in human LNCAP cells assessed as accumulation at G2 phase at 25 uM after 24 hrs by propidium iodide staining based flow cytometry (reference value: 9.83%); type: functional
[26] = tested on: CWR22R; test: Antiproliferative activity against human 22Rv1 cells harboring truncated AR at 50 uM after 72 hrs by MTS assay relative to control; type: functional; in short: as §2
[27] = tested on: LNCaP; test: Cell cycle arrest in human LNCAP cells assessed as accumulation at G1 phase at 25 uM after 24 hrs by propidium iodide staining based flow cytometry (reference value: 52.4%); type: functional
[28] = tested on: LNCaP; test: Antiproliferative activity against human LNCAP cells assessed as cell survival at 100 uM after 72 hrs in presence of enzalutamide by MTS assay relative to control; type: functional; details: read-out: Survival; in short: as §3
[29] = tested on: LNCaP; test: Cell cycle arrest in human LNCAP cells assessed as accumulation at less G1 phase at 25 uM after 24 hrs by propidium iodide staining based flow cytometry (reference value: 1.5%); type: functional
[30] = tested on: LNCaP; test: Cell cycle arrest in human LNCAP cells assessed as accumulation at greater G2 phase at 25 uM after 24 hrs by propidium iodide staining based flow cytometry (reference value: -0.37%); type: functional
[31] = organism: Homo sapiens; test: Inhibition of HDAC6/HSP90 in human LNCAP cells assessed as downregulation of AR protein level at 2.5 uM after 24 hrs by Western blot method; type: cell-based; in short: as §4
[32] = tested on: DU-145; test: Antiproliferative activity against human DU145 cells after 72 hrs in presence of enzalutamide by MTS assay; type: functional, cell-based; in short: as §1
[33] = tested on: LNCaP; test: Antiproliferative activity against human LNCAP cells after 72 hrs in presence of enzalutamide by MTS assay; type: functional, cell-based; in short: as §1
[34] = tested on: LNCaP; test: Antiproliferative activity against human LNCAP cells; type: functional, cell-based
[35] = tested on: LNCaP; test: Cell cycle arrest in human LNCAP cells assessed as accumulation at S phase at 25 uM after 24 hrs by propidium iodide staining based flow cytometry (reference value: 37.5%); type: functional
[36] = tested on: LNCaP C4-2; test: Antiproliferative activity against human AR positive C4-2 cells at 50 uM after 72 hrs by MTS assay relative to control; type: functional; in short: as §2
[37] = tested on: PC-3; test: Antiproliferative activity against human AR negative PC3 cells at 50 uM after 72 hrs by MTS assay relative to control; type: functional; in short: as §2
[38] = tested on: CWR22R; test: Antiproliferative activity against human 22Rv1 cells harboring truncated AR up to 25 uM after 72 hrs by MTS assay; type: functional, cell-based; in short: as §2

## C#CCCCCN1C(=O)N(c2ccc(C#N)c(C(F)(F)F)c2)C(=O)C1(C)C
[1]
  Activity: 54.2%
[2]
  Activity: -0.44%
[3]
  Activity: 13.4%
[4]
  Activity: -0.21%
[5]
  Activity: 33.1%

## CC1(C)C(=O)N(c2ccc(C#N)c(C(F)(F)F)c2)C(=S)N1c1ccc(-c2cn(CCOCCOCCOCCOCCOCCOCCOCCOc3cc(O)c4c(=O)c(-c5ccc(O)cc5)coc4c3)nn2)cc1
[6]
  Activity: inactive
[7]
  Activity: inactive

## CC1(C)C(=O)N(c2ccc(C#N)c(C(F)(F)F)c2)C(=S)N1c1ccc(-c2cn(CCOc3cc(O)c4c(=O)c(-c5ccc(O)cc5)coc4c3)nn2)cc1
[6]
  Activity: inactive
[7]
  Activity: inactive

## CC1(C)C(=O)N(c2ccc(C#N)c(C(F)(F)F)c2)C(=O)N1CCCCc1cn(CCOCCOCCOCCOCCOCCOCCOCCOc2cc(O)c3c(=O)c(-c4ccc(O)cc4)coc3c2)nn1
[8]
  Activity: 34%
[6]
  IC50: 1.4 µM
[9]
  Activity: 10.6%
[10]
  Activity: 39.2%
[11]
  Activity: 15 - 20%
[12]
  Activity: -0.92%
[7]; DU-145, 72 h
  IC50: 3.4 µM
[13]
  Activity: 54.7%
[14]
  Activity: 50.8%
[15]
  Activity: 5 - 10%
[16]
  Activity: -0.63%
[17]
  Survival: <40%
[18]
  Activity: -0.094%
[19]
  Activity: 11.3%
[20]
  Activity: 0.55%
[21]
  Activity: Dose-dependent effect
[22]
  Activity: Active
[23]
  Activity: 50%
[24]
  Survival: <40%

## O=c1c(-c2ccc(O)cc2)coc2cc(O)cc(O)c12 [GENISTEIN]
[6]
  IC50: 24 µM
[25]
  Activity: 9.34%
[26]
  Activity: 40%
[27]
  Activity: 37.1%
[28]
  viability at 100 µM: 40%
[29]
  Activity: -0.34%
[30]
  Activity: 0.21%
[31]
  inhibition: Active
[32]
  Activity: Dose-dependent effect
[33]
  IC50: 31.7 µM
[34]
  IC50: 10 to 40 µM
[35]
  Activity: 52.5%
[36]
  Activity: 40%
[37]
  Activity: 40%

## CNC(=O)c1ccc(N2C(=S)N(c3ccc(C#N)c(C(F)(F)F)c3)C(=O)C2(C)C)cc1F
[38]
  Activity: Active

## CC1(C)C(=O)N(c2ccc(C#N)c(C(F)(F)F)c2)C(=O)N1CCCCc1cn(CCOc2cc(O)c3c(=O)c(-c4ccc(O)cc4)coc3c2)nn1
[6]
  Activity: inactive
[7]
  Activity: inactive

## CC1(C)C(=O)N(c2ccc(C#N)c(C(F)(F)F)c2)C(=S)N1Cc1ccc(-c2cn(CCOCCOCCOCCOCCOCCOCCOCCOc3cc(O)c4c(=O)c(-c5ccc(O)cc5)coc4c3)nn2)cc1
[6]
  Activity: inactive
[7]
  Activity: inactive

## CC1(C)C(=O)N(c2ccc(C#N)c(C(F)(F)F)c2)C(=S)N1Cc1ccc(-c2cn(CCOc3cc(O)c4c(=O)c(-c5ccc(O)cc5)coc4c3)nn2)cc1
[6]
  Activity: inactive
[7]
  Activity: inactive

Source: ChEMBL document CHEMBL4219079, “Design, synthesis, and evaluation of the antiproliferative activity of hydantoin-derived antiandrogen-genistein conjugates” (Bioorg Med Chem, 2018)
